Source: ChEMBL document CHEMBL5696442, “Discovery of type II inhibitors of TGFβ-activated kinase 1 (TAK1) and mitogen-activated protein kinase kinase kinase kinase 2 (MAP4K2)” (J Med Chem, 2015)
The source made the active and inactive calls. No cut-off for these calls is given here.

Tests used:
[1] = molecular target: Cyclin-dependent kinase 2 (Homo sapiens) (UniProt P24941); assay: Inhibition of CDK2 Lys2 labeling site harbouring VLHRDLKPQNLLINTEGAIK in human Huh-7 cell lysate at 1 uM by KiNativ Profiling analysis relative to control; format: subcellular
[2] = Inhibition of KHS1 Lys2 labeling site harbouring DIKGANILLTDHGDVKLADFGVAAK in human Huh-7 cell lysate at 1 uM by KiNativ Profiling analysis relative to control; settings: condition cancer
[3] = molecular target: Putative phosphatidylinositol 4-kinase alpha-like protein P2 (Homo sapiens) (UniProt A4QPH2); assay: Inhibition of PI4KAP2 ATP labeling site in human Huh-7 cell lysate at 1 uM by KiNativ Profiling analysis relative to control; format: subcellular
Putative phosphatidylinositol 4-kinase alpha-like protein P2 (Homo sapiens), sequence (A4QPH2 whole entry): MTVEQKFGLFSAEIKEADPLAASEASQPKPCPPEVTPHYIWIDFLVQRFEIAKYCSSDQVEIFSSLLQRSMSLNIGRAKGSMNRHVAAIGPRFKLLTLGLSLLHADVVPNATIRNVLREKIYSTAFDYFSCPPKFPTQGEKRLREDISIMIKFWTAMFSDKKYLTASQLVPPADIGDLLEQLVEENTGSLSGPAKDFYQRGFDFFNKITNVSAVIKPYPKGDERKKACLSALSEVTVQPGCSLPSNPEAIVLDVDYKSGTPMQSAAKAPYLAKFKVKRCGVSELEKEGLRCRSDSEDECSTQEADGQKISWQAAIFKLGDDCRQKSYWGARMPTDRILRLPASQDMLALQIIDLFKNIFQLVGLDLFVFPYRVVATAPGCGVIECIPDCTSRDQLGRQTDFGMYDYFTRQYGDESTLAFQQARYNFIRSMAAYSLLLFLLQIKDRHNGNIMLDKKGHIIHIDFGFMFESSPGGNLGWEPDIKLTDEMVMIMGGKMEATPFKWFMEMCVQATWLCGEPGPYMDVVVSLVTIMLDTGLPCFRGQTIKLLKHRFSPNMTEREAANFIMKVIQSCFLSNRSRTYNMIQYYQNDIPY

[4] = molecular target: Serine/threonine-protein kinase MARK1 (Homo sapiens) (UniProt Q9P0L2); assay: Inhibition of MARK1 (unknown origin) at 1 uM by Ambit Kinomescan binding assay relative to control; values are per cent of control
[5] = molecular target: T1, Serine/threonine-protein kinase tousled-like 1 (Homo sapiens) (UniProt Q9UKI8); assay: Inhibition of TLK1 (unknown origin) at 1 uM by Ambit Kinomescan binding assay relative to control
T1 sequence (whole entry): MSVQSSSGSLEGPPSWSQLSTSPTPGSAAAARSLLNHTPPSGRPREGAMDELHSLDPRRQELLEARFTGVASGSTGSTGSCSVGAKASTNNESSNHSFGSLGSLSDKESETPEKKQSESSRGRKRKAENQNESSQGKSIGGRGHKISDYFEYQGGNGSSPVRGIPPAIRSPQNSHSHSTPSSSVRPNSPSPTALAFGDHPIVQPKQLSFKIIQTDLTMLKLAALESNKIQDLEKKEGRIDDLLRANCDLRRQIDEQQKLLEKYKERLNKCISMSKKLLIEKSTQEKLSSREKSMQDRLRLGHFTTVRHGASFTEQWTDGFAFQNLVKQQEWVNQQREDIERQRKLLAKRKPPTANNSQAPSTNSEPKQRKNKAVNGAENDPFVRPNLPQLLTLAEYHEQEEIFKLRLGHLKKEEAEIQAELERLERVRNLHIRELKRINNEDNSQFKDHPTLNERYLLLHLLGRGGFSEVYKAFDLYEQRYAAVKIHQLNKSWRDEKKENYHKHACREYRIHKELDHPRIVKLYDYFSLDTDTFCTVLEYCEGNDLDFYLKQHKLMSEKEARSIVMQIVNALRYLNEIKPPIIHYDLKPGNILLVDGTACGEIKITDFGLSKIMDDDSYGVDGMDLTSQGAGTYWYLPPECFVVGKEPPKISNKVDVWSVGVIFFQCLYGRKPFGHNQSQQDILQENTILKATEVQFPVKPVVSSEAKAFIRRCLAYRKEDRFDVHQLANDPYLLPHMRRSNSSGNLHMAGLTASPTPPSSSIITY

[6] = molecular target: Serine/threonine-protein kinase DCLK3 (Homo sapiens) (UniProt Q9C098); assay: Inhibition of DCAMKL3 (unknown origin) at 1 uM by Ambit Kinomescan binding assay relative to control; values are per cent of control
Serine/threonine-protein kinase DCLK3 (Homo sapiens), sequence (Q9C098 whole entry): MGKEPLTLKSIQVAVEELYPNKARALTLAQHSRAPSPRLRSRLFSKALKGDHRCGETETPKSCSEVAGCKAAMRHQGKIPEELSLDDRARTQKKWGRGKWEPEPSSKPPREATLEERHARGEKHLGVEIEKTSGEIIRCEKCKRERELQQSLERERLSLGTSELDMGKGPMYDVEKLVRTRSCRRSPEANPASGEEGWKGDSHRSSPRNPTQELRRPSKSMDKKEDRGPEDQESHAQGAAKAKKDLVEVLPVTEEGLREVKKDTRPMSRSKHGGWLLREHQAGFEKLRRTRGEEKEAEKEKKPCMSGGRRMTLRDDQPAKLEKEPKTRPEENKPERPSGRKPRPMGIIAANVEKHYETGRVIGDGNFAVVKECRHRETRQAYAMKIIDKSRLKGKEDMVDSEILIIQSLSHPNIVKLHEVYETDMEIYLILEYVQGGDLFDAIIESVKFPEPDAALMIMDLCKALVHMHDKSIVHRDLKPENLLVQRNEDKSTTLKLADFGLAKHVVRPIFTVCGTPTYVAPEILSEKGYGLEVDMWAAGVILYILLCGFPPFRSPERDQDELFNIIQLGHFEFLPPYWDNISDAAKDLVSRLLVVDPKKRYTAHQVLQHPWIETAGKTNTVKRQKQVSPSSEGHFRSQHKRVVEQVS

[7] = molecular target: Proto-oncogene tyrosine-protein kinase receptor Ret (Homo sapiens) (UniProt P07949); assay: Inhibition of RET (unknown origin) at 1 uM by Ambit Kinomescan binding assay relative to control; values are per cent of control
[8] = molecular target: Serine/threonine-protein kinase pim-1 (Homo sapiens) (UniProt P11309); assay: Inhibition of PIM1 (unknown origin) at 1 uM by Ambit Kinomescan binding assay relative to control; values are per cent of control
[9] = test system: Mast/stem cell growth factor receptor Kit (Homo sapiens), P10721 [A829P]; assay: Inhibition of KIT A829P mutant (unknown origin) at 1 uM by Ambit Kinomescan binding assay relative to control; values are per cent of control
Mast/stem cell growth factor receptor Kit (Homo sapiens), P10721 [A829P], sequence (P10721 whole entry A829P): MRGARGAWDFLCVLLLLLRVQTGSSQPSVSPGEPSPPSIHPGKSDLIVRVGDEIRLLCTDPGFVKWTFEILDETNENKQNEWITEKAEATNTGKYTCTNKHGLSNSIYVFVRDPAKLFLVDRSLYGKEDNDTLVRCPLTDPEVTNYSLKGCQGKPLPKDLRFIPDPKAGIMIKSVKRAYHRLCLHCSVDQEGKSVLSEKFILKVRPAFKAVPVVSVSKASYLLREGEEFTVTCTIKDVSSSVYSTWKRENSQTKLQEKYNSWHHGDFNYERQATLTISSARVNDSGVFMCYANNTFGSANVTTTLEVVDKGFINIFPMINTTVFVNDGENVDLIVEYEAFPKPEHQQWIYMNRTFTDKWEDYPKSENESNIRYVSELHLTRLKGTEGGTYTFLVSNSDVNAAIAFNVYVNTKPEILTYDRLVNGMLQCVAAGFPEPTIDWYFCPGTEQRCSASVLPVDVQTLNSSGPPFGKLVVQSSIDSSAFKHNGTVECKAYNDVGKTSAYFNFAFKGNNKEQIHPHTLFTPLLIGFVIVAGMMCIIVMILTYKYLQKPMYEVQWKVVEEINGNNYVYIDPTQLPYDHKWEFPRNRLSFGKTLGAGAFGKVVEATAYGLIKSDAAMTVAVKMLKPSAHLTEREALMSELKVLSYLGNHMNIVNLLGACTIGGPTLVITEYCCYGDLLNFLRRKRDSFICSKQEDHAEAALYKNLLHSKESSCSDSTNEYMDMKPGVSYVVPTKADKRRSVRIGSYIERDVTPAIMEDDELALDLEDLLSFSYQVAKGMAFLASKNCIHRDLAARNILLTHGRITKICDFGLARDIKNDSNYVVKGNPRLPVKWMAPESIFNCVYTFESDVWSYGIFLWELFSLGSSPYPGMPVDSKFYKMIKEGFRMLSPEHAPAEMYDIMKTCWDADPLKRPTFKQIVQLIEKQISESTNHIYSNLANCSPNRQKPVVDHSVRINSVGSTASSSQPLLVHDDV

[10] = molecular target: cAMP-dependent protein kinase catalytic subunit alpha (Homo sapiens) (UniProt P17612); assay: Inhibition of PKAC alpha (unknown origin) at 1 uM by Ambit Kinomescan binding assay relative to control
Summary of the method: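 In vitro ATP-site competition binding assay against a panel of over 420 kinases (KinomeScan), with compound tested at 10 or 1 μM.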

[11] = molecular target: Fibroblast growth factor receptor 3 (Homo sapiens) (UniProt P22607); assay: Inhibition of FGFR3 (unknown origin) at 1 uM by Ambit Kinomescan binding assay relative to control; values are per cent of control
[12] = molecular target: Mitogen-activated protein kinase kinase kinase 19 (Homo sapiens) (UniProt Q56UN5); assay: Inhibition of YSK4 (unknown origin) at 1 uM by Ambit Kinomescan binding assay relative to control; values are per cent of control
[13] = molecular target: Ephrin type-A receptor 4 (Homo sapiens) (UniProt P54764); assay: Inhibition of EPHA4 (unknown origin) at 1 uM by Ambit Kinomescan binding assay relative to control; values are per cent of control
[14] = molecular target: Ribosomal protein S6 kinase alpha-3 (Homo sapiens) (UniProt P51812); assay: Inhibition of N-terminal RPS6KA3 kinase domain 1 (unknown origin) at 10 uM by Ambit Kinomescan binding assay
[15] = Inhibition of MARK2/3 K2 labeling site in human Huh-7 cells at 10 uM by KiNativ Profiling analysis relative to control; settings: condition cancer
[16] = molecular target: Casein kinase I isoform delta (Homo sapiens) (UniProt P48730); assay: Inhibition of CK1delta Lys2 labeling site in human A-375 cells at 0.5 uM by KiNativ Profiling analysis relative to control; format: cell-based
Casein kinase I isoform delta (Homo sapiens), sequence (P48730 whole entry, looked up, canonical isoform): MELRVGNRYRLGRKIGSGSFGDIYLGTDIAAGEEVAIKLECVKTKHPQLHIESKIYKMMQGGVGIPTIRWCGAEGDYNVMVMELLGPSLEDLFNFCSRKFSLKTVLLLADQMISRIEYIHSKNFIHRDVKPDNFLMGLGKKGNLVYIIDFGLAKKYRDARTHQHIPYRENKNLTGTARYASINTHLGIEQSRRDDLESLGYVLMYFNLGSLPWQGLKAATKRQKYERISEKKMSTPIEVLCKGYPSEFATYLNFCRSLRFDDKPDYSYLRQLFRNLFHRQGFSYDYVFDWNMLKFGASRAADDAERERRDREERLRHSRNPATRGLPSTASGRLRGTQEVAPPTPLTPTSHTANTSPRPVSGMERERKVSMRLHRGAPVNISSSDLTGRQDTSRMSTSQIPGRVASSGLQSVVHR

[17] = molecular target: Myosin-IIIa (Homo sapiens) (UniProt Q8NEV4); assay: Inhibition of MYO3A (unknown origin) at 10 uM by Ambit Kinomescan binding assay relative to control
Myosin-IIIa (Homo sapiens), sequence (Q8NEV4 whole entry, the tested form may be a part): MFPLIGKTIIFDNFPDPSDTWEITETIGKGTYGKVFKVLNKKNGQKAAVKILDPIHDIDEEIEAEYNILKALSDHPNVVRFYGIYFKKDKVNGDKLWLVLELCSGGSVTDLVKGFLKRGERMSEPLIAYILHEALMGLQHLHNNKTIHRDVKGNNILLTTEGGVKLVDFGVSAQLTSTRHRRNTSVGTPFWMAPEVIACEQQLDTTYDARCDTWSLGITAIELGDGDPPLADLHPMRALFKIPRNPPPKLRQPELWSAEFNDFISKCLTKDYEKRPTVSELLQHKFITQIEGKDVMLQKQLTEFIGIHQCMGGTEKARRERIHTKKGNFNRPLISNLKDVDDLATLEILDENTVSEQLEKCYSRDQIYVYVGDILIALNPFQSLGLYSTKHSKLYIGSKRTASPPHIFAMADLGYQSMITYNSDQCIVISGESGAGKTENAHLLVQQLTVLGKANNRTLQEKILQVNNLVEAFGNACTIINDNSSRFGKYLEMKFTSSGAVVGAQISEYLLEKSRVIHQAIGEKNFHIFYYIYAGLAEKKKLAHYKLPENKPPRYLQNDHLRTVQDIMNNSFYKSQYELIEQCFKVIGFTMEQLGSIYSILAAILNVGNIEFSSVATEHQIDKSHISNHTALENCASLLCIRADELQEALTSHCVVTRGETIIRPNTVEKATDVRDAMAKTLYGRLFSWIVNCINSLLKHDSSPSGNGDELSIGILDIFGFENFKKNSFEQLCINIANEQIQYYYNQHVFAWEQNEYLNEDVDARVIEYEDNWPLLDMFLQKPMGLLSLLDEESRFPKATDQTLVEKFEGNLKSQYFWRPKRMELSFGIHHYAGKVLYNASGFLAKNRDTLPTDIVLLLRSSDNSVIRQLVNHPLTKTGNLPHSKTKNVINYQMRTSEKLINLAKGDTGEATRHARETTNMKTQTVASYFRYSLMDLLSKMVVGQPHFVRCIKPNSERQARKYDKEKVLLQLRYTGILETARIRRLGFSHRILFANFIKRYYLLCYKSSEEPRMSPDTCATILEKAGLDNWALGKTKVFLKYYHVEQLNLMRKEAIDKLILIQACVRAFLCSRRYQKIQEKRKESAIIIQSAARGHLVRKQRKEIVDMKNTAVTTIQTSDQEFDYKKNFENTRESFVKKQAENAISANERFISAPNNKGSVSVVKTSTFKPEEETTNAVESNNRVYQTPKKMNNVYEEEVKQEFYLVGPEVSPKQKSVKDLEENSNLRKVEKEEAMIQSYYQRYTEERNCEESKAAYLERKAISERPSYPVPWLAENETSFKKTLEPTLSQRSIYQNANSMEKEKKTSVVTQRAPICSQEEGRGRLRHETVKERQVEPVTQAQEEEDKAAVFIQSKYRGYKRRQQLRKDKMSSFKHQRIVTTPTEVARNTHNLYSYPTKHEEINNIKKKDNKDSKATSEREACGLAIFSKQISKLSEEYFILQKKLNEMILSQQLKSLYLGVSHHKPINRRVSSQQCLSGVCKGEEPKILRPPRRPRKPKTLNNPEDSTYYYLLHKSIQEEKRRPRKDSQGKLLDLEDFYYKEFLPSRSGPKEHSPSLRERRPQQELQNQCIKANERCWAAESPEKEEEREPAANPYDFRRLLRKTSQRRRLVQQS

[18] = molecular target: Ribosomal protein S6 kinase alpha-1 (Homo sapiens) (UniProt Q15418); assay: Inhibition of RSK1 Domain 1 ACT labeling site harbouring LTDFGLSKEAIDHEKK in human Huh-7 cells at 1 uM by KiNativ Profiling analysis relative to control; format: cell-based
[19] = molecular target: Cyclin-dependent kinase 16 (Homo sapiens) (UniProt Q00536); assay: Inhibition of PCTAIRE1 Lys1 labeling site in human A-375 cells at 0.05 uM by KiNativ Profiling analysis relative to control; format: cell-based
[20] = molecular target: Mitogen-activated protein kinase 4 (Homo sapiens) (UniProt P31152); assay: Inhibition of ERK4 (unknown origin) at 10 uM by Ambit Kinomescan binding assay
Mitogen-activated protein kinase 4 (Homo sapiens), sequence (P31152 whole entry): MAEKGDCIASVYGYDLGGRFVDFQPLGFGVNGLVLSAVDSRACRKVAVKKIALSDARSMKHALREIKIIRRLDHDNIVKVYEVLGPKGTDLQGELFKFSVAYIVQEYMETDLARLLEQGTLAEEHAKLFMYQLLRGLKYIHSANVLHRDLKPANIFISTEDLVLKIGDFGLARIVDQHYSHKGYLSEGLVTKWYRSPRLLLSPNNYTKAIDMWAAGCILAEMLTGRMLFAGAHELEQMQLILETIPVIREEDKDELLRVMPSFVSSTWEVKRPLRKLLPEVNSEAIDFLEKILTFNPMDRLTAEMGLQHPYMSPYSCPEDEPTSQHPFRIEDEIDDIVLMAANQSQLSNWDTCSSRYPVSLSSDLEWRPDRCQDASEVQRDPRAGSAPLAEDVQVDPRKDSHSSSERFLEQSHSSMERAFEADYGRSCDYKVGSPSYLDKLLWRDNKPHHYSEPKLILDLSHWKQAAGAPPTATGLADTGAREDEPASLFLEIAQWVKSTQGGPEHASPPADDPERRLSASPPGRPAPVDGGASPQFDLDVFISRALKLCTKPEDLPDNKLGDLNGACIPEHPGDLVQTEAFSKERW

**Q.** For CNc1cc(Oc2cc(C(=O)Nc3cc(N4CCN(C)CC4)cc(C(F)(F)F)c3)ccc2C)ncn1, which inhibition [1] is on record?
**A.** The inhibition was 16.1%.

**Q.** What about the inhibition at 1 µM [2] of the same compound?
**A.** The inhibition at 1 µM was 10.4%.

**Q.** What about the inhibition [3] of the same compound?
**A.** The inhibition was 2%.

**Q.** With CCN1CCN(Cc2ccc(NC(=O)c3ccc(C)c(/C=C/c4cnc5[nH]ccc5c4OC)c3)cc2C(F)(F)F)CC1 as the compound, how does the residual activity [4] read?
**A.** The residual activity was 100%.

**Q.** And the inhibition [5]?
**A.** The inhibition was 79%.

**Q.** And the residual activity [6]?
**A.** Its residual activity is 100%.

**Q.** And the percent of control [7]?
**A.** The percent of control was 0%.

**Q.** What about the residual activity [8] of the same compound?
**A.** Its residual activity is 100%.

**Q.** And the residual activity [9]?
**A.** The residual activity was 8%.

**Q.** What about the inhibition [10] of the same compound?
**A.** The inhibition was 84%.

**Q.** What about the residual activity [11] of the same compound?
**A.** Its residual activity is 13%.

**Q.** And the percent of control [12]?
**A.** Its percent of control is 1.1%.

**Q.** And the residual activity [13]?
**A.** Its residual activity is 3.7%.

**Q.** With CCN1CCN(Cc2ccc(NC(=O)c3ccc(C)c(Oc4ccnc5[nH]ccc45)c3)cc2C(F)(F)F)CC1 as the compound, how does the inhibition [14] read?
**A.** The inhibition was “inactive”.

**Q.** What about the inhibition at 10 µM [15] of the same compound?
**A.** The inhibition at 10 µM was 11.8%.

**Q.** What about the inhibition [16] of the same compound?
**A.** The inhibition was 3.3%.

**Q.** What about the inhibition [17] of the same compound?
**A.** Its inhibition is 6.4%.

**Q.** And the inhibition [18]?
**A.** Its inhibition is 6.9%.

**Q.** What about the inhibition [19] of the same compound?
**A.** The inhibition was 31.9%.

**Q.** What about the inhibition [20] of the same compound?
**A.** Its inhibition is “inactive”.
